Assay results taken from ChEMBL document CHEMBL1909539, “Reappraising the structures and distribution of metabolites from black aspergilli containing uncommon 2-benzyl-4H-pyran-4-one and 2-benzylpyridin-4(1H)-one systems” (J Nat Prod, 2011).
Calls of active or inactive are those of the source. The calls are words filed in the database; no cut-off is given here.

Assays:
Type in all cases: functional, organism-based
[1] = system: Klebsiella pneumoniae; assay: Antibacterial activity against Klebsiella pneumoniae ATCC 33495 at 100 ug/ml after 24 hrs
Outline: (§1)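 Broth growth assay in 96-well plates with test compounds added from DMSO stocks (final DMSO 1%). OD600 was read after brief orbital shaking, then again after 24 h incubation at 37 °C in a humidified incubator. Activity was taken as the change in OD600 between the two readings.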

[2] = system: Escherichia coli; assay: Antibacterial activity against Escherichia coli ATCC 10798 at 100 ug/ml after 24 hrs; outline: as §1
[3] = system: Enterobacter cloacae; assay: Antibacterial activity against Enterobacter cloacae ATCC 13047 at 100 ug/ml after 24 hrs; outline: as §1
[4] = system: Staphylococcus epidermidis; assay: Antibacterial activity against Staphylococcus epidermidis ATCC 12228 at 100 ug/ml after 24 hrs; outline: as §1
[5] = system: Burkholderia cepacia; assay: Antibacterial activity against Burkholderia cepacia ATCC 25608 at 100 ug/ml after 24 hrs; outline: as §1
[6] = system: Staphylococcus aureus; assay: Antibacterial activity against Staphylococcus aureus ATCC 700787 at 100 ug/ml after 24 hrs; outline: as §1
[7] = system: Pseudomonas aeruginosa; assay: Antibacterial activity against Pseudomonas aeruginosa ATCC 10145 at 100 ug/ml after 24 hrs; outline: as §1
[8] = system: Klebsiella pneumoniae; assay: Antibacterial activity against Klebsiella pneumoniae ATCC 51503 at 100 ug/ml after 24 hrs; outline: as §1
[9] = system: Acinetobacter baumannii; assay: Antibacterial activity against Acinetobacter baumannii ATCC BAA-1605 at 100 ug/ml after 24 hrs; outline: as §1
[10] = system: Escherichia coli; assay: Antibacterial activity against Escherichia coli ATCC 11775 at 100 ug/ml after 24 hrs; outline: as §1
[11] = system: Acinetobacter baumannii; assay: Antibacterial activity against Acinetobacter baumannii ATCC 19606 at 100 ug/ml after 24 hrs; settings: ATCC 19606 = CIP 70.34 = JCM 6841; outline: as §1
[12] = system: Staphylococcus aureus; assay: Antibacterial activity against Staphylococcus aureus ATCC 25293 at 100 ug/ml after 24 hrs; outline: as §1
[13] = system: Aspergillus fumigatus; assay: Antifungal activity against Aspergillus fumigatus NRRL A1100 at 10 ug/ml after 48 hrs
Outline: (§2)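 Yeasts and Aspergillus cultures were dispensed into 96-well plates and compound in DMSO was added (1% DMSO final). Plates were shaken orbitally and OD600 was read at start. After 48 h at 37 °C, humidified, OD600 was read again, and activity was calculated as the change in optical density.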

[14] = system: Candida tropicalis; assay: Antifungal activity against Candida tropicalis ATCC 12968 at 100 ug/ml after 48 hrs; outline: as §2
[15] = system: Pichia kudriavzevii; assay: Antifungal activity against Candida krusei ATCC 27803 at 10 ug/ml after 48 hrs; outline: as §2
[16] = system: Candida albicans; assay: Antifungal activity against Candida albicans ATCC 38245 at 100 ug/ml after 48 hrs; outline: as §2
[17] = system: Aspergillus flavus; assay: Antifungal activity against Aspergillus flavus NRRL A1120 at 10 ug/ml after 48 hrs; outline: as §2
[18] = system: Aspergillus flavus; assay: Antifungal activity against Aspergillus flavus NRRL A1120 at 100 ug/ml after 48 hrs; outline: as §2
[19] = system: Aspergillus fumigatus; assay: Antifungal activity against Aspergillus fumigatus NRRL A1100 at 100 ug/ml after 48 hrs; outline: as §2
[20] = system: Candida parapsilosis; assay: Antifungal activity against Candida parapsilosis ATCC 12969 at 100 ug/ml after 48 hrs; outline: as §2
[21] = system: Nakaseomyces glabratus; assay: Antifungal activity against Candida glabrata NRRL Y-65 at 100 ug/ml after 48 hrs; outline: as §2
[22] = system: Pichia kudriavzevii; assay: Antifungal activity against Candida krusei ATCC 27803 at 100 ug/ml after 48 hrs; outline: as §2
[23] = system: Candida albicans; assay: Potentiation of antifungal activity of imidazole against Candida albicans ATCC 38245 by broth microdilution assay

SMILES	inhibition [1]	inhibition [2]	inhibition [3]	inhibition [4]	inhibition [5]	inhibition [6]	inhibition [7]	inhibition [8]	inhibition [9]	inhibition [10]	inhibition [11]	inhibition [12]	Activity [23]	further results
NC(=O)c1cn(-c2ccc(F)cc2)c(Cc2ccccc2)cc1=O	inactive	inactive	inactive	inactive	inactive	inactive	inactive	inactive	inactive	inactive	inactive	inactive		
CCOC(=O)c1coc(-c2ccccc2)cc1=O														inhibition [13]: Active; inhibition [14]: Active; inhibition [15]: Active; inhibition [16]: Active; inhibition [17]: Active; inhibition [18]: Active; inhibition [19]: Active; inhibition [20]: Active; inhibition [21]: Active; inhibition [22]: Active
NC(=O)c1coc(Cc2ccccc2)cc1=O	inactive	inactive	inactive	inactive	inactive	inactive	inactive	inactive	inactive	inactive	inactive	inactive	inactive	
COC(=O)[C@@H](C)CC(=O)NC(=O)c1coc(Cc2ccccc2)cc1=O													inactive	
C[C@@H](CC(=O)NC(=O)c1cn(-c2ccccc2)c(Cc2ccccc2)cc1=O)C(=O)O	inactive	inactive	inactive	inactive	inactive	inactive	inactive	inactive	inactive	inactive	inactive	inactive		
C[C@@H](CC(=O)NC(=O)c1coc(Cc2ccccc2)cc1=O)C(=O)O	inactive	inactive	inactive	inactive	inactive	inactive	inactive	inactive	inactive	inactive	inactive	inactive	inactive	
COC(=O)c1coc(Cc2ccccc2)cc1=O	inactive	inactive	inactive	inactive	inactive	inactive	inactive	inactive	inactive	inactive	inactive	inactive	inactive	inhibition [14]: Active; inhibition [16]: Active; inhibition [17]: Active; inhibition [18]: Active; inhibition [19]: Active; inhibition [20]: Active; inhibition [21]: Active; inhibition [22]: Active
